From article PMC6257985 (The FEBS journal, 2017)
Where no end group is shown, it is not given here. The star is where a group is joined. αGalNAc = CC(=O)N[C@@H]1[C@@H](O)[C@@H](O)[C@@H](CO)O[C@@H]1*

Legend:
[1] = target: T1, recombinant Bauhinia forficata lectin (BfL) (Bauhinia forficata, UniProt P86993); assay: glyco-antigen microarray binding of BfL, apparent Kd; details: for RFUmax: carbohydrate array, maximum signal of the binding curve
T1 sequence (P86993 1-233): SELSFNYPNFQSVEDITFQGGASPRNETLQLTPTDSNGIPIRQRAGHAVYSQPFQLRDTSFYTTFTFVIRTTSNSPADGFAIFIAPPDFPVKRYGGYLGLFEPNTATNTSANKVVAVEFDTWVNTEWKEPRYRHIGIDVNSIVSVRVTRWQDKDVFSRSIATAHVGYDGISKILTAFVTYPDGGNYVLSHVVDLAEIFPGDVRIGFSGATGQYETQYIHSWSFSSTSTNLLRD
In short: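 His6-tagged lectin expressed in E. coli, refolded from inclusion bodies, and gel-filtered in 50 mM Hepes pH 7.5, 150 mM NaCl. Glycans on BSA or HSA (neoglycoproteins), some at high and low density. Arrays blocked overnight at 4 °C in 3% BSA TBS. Lectin dilutions in 1% BSA TBS with 2 mM CaCl2 and 0.05% Tween-20, duplicate wells, 2 h at 37 °C. Detected with anti-His then DyLight549 anti-mouse IgG. Fluorescence averaged, log2-transformed, apparent Kd fitted from binding curves.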

[2] = target: T2, recombinant Bauhinia forficata lectin (BfL-His6) (Bauhinia forficata, UniProt P86993 1-233); assay: peptide or protein array
T2 sequence: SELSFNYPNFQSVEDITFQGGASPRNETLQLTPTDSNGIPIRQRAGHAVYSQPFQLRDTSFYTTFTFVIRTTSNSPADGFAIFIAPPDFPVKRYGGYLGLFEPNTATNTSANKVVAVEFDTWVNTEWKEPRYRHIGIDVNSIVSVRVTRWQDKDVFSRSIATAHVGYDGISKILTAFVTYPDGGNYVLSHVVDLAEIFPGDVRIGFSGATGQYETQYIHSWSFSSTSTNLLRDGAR

[3] = target: T3, Ac-A-Tn(Thr)-S-G - 05; assay: peptide or protein array
T3 sequence (peptide, N-terminal acetyl; Tn (GalNAc α-linked) on the second residue (Thr)): ATSG

[4] = target: T4, Ac-S-Ser(core 5)-S-G-18; assay: peptide or protein array
T4 sequence (peptide, N-terminal acetyl; core 5 (GalNAcα1-3GalNAcα1-) on the second residue (Ser)): SSSG

[5] = target: T5, Ac-S-Thr(F1α)-S-G - 18; assay: peptide or protein array
T5 sequence (peptide, N-terminal acetyl; F1α (Galβ1-4GlcNAcβ1-6GalNAcα1-) on the second residue (Thr)): STSG

[6] = target: T6, Ac-S-Tn(Ser)-S-G - 04; assay: peptide or protein array
T6 sequence (peptide, N-terminal acetyl; Tn (GalNAc α-linked) on the second residue (Ser)): SSSG

[7] = target: T7, Ac-S-Tn(Ser)-S-G - 22; assay: peptide or protein array
T7 sequence (peptide, N-terminal acetyl; Tn (GalNAc α-linked) on the second residue (Ser)): SSSG

[8] = target: T8, Ac-S-Tn(Thr)-S-G - 04; assay: peptide or protein array
T8 sequence (peptide, N-terminal acetyl; Tn (GalNAc α-linked) on the second residue (Thr)): STSG

[9] = target: all forms of the Tn antigen (Tn glycopeptides, 55 array components); assay: peptide or protein array
[10] = target: ovine submaxillary mucin (ovine); assay: peptide or protein array
[11] = tested on: human cancer cell lines of the NCI-60 panel; assay: NCI-60 Human Tumor Cell Lines Screen, One Dose Assay; format: cell-based; details: 1.85 μM
In short: (§1)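 Recombinant His-tagged test lectin, refolded from E. coli inclusion bodies, was gel-filtered into 50 mM Hepes pH 7.5, 150 mM NaCl before use. NCI DTP ran a one-dose screen at 1.85 μM following its published protocols. Read-out was SRB colorimetric total protein in non-lysed cells. Growth percent is relative to drug-free medium, averaged over two experiments.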

[12] = tested on: melanoma LOX IMVI cell line; assay: NCI-60 One Dose Assay; format: cell-based, human; details: 1.85 μM, SRB assay, 5% serum, average of two experiments
In short: as §1

[13] = solubility of recombinant BfL; format: physicochemical
In short: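 Recombinant His6-tagged lectin was expressed in bacteria, recovered from inclusion bodies and refolded at 5 °C. It was then dialysed overnight against 50 mM Tris-HCl pH 7.5, 0.2 M NaCl, 1 mM CaCl2, and concentrated to 8-10 mg/ml at room temperature for storage at −80 °C. The preceding purification and refolding steps were run at 5 °C.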

[14] = tested on: MCF7 human breast cancer cell line; details: natural BfL from seeds; after 72 hours at 2.5 µM; cited from earlier work
[15] = tested on: rabbit erythrocytes; details: natural BfL from seeds; cited from earlier work
[16] = tested on: human erythrocytes originating from all blood types; details: natural BfL from seeds; cited from earlier work
[17] = tested on: normal and several types of cancer cells; details: natural BfL from seeds; cited from earlier work

“-G-V-T-S-A-P-D-T-R-P-A-P-G-S- Tn(Thr)-A-P-P-A (GVTSAPDTRPAPGST(αGalNAc)APPA; also: conjugated to albumin carrier (BSA or HSA)) [Muc1-Tn15]” gave an RFUmax [1] of 17917 RFU.

With “Ac-S-Tn(Ser)-V-G-13: Tn glycopeptide on BSA or HSA, array component (Ac-SS(αGalNAc)VG; also: on BSA or HSA carrier)” the RFUmax [1] was 17255 RFU.

With “AzHex-P-D-Tn(Thr)-R-P-NH2-07: Tn glycopeptide on BSA or HSA, array component (AzHex-PDT(αGalNAc)RP-NH2; also: on BSA or HSA carrier)” the RFUmax [1] was 15559 RFU.

GalNAcα1-3(Fucα1-2)Gal [BG-A -19] showed an RFUmax [1] of 15700 RFU.

In the case of GalNAcα1-3Gal [GalNAcα1-3Gal - 17], the “binding of BfL on glycan microarray (in words)” value (shortened to “binding of BfL”) [1] is reported as “strong binding” and the RFUmax [1] is reported as 17826 RFU.

For “GalNAcα1-3GalNAcα1-Ser (Ac-SSSG; not fully specified (residue 2); also: on BSA or HSA carrier) [Ac-S-Ser(core 5)-S-G-18]”, the “binding of BfL” value [1] was “good binder” and the RFUmax [1] was 18580 RFU.

In the case of “GalNAcα1-3GalNAcβ1-3Galα1-4Galβ [Forssman Tetra-BSA - 13]”, the “binding of BfL” value [1] is reported as “strong binding” and the RFUmax [1] is reported as 18518 RFU.

With GalNAcα1-6Galβ [GalNAcα1-6Galβ - 22] the “binding of BfL” value [1] was “strong binding” and the RFUmax [1] was 19055 RFU.

In the case of GalNAcβ1-3Galα1-3Galβ [iGb4], the “binding of BfL” value [1] is reported as “strong binding”.

In the case of “GalNAcβ1-3Galα1-4Galβ1-4GlcNAcβ [Gb4 - 09]”, the “binding of BfL” value [1] is reported as “strong binding”, the RFUmax [1] is reported as 14003 RFU and the Kd ([1]; read-out: App Kd, apparent Kd, multivalent avidity on carbohydrate array) is reported as 0.68 nM.

With GalNAcβ1-4Galβ [GA2di - 37] the “binding of BfL” value [1] was “strong binding” and the RFUmax [1] was 17241 RFU.

With GalNAcβ1-4GlcNAcβ [LDN-Sp - 14] the “binding of BfL” value [1] was “strong binding” and the RFUmax [1] was 18291 RFU.

In the case of “Galβ1-4GlcNAcβ1-6GalNAcα1-Thr (Ac-ST(Galβ1‑4GlcNAcβ1‑6GalNAcα1)SG; also: on BSA or HSA carrier) [Ac-S-Thr(F1α)-S-G - 18]”, the RFUmax [1] is reported as 17214 RFU.

Molecule AzHex-PDT(αGalNAc)RP-NH2 [AzHex-P-D-Tn(Thr)-R-P-NH2-07] has a Kd [2] of 1.25 nM.

B1: recombinant Bauhinia forficata lectin (BfL-His6) (natural protein)
chain: SELSFNYPNFQSVEDITFQGGASPRNETLQLTPTDSNGIPIRQRAGHAVYSQPFQLRDTSFYTTFTFVIRTTSNSPADGFAIFIAPPDFPVKRYGGYLGLFEPNTATNTSANKVVAVEFDTWVNTEWKEPRYRHIGIDVNSIVSVRVTRWQDKDVFSRSIATAHVGYDGISKILTAFVTYPDGGNYVLSHVVDLAEIFPGDVRIGFSGATGQYETQYIHSWSFSSTSTNLLRDGAR
Molecule B1 has a Kd [3] of 0.63 nM, a Kd [4] of 1.02 nM and a Kd [5] of 2.51 nM. For the same molecule, the Kd [6] was 0.75 nM, the Kd [7] was 0.65 nM and the Kd [8] was 0.71 nM. For the same molecule, the Kd [9] was 0.4 to 1.2 nM and the Kd [10] was 10.7 nM.

B2: BfL: recombinant Bauhinia forficata lectin expressed in E. coli and refolded, non-glycosylated, C-terminal His6 tag, dimeric (protein)
chain: SELSFNYPNFQSVEDITFQGGASPRNETLQLTPTDSNGIPIRQRAGHAVYSQPFQLRDTSFYTTFTFVIRTTSNSPADGFAIFIAPPDFPVKRYGGYLGLFEPNTATNTSANKVVAVEFDTWVNTEWKEPRYRHIGIDVNSIVSVRVTRWQDKDVFSRSIATAHVGYDGISKILTAFVTYPDGGNYVLSHVVDLAEIFPGDVRIGFSGATGQYETQYIHSWSFSSTSTNLLRDGAR
modifications: left off: His6, C-terminal, kept
In the case of B2, the cytotoxic effects [11] is reported as “No cytotoxic effects”, the “growth inhibition, strong effect, five cell lines” value ([11]; observed for five cell lines of different cancers) is reported as > 50% and the “cell lines not inhibited” value ([11]; share of the cell lines of the panel) is reported as “About 50%”. The growth inhibition [12] was “over 95%”, the “solubility (in words)” value ([13]; 5 °C, compared with room temperature) was “decreases” and the solubility ([13]; room temperature) was 8000 to 10000 µg/mL. The inhibition of viability [14] was 35%, the “concentration that agglutinates erythrocytes” value [15] was ≥ 1 µg/mL and the “concentration that agglutinates erythrocytes” value [16] was ≥ 1 µg/mL. For the same molecule, the “cytotoxicity (in words)” value [17] was “non-cytotoxic”.

With Ac-APGST(αGalNAc)APPAG [Ac-A-P-G-S-Tn(Thr)-A-P-P-A-G-03] the Kd [2] was 0.65 nM.
